RGS4 inh: RGS4 inhibitors, primary screen, cell-based, HEK293 M3R inducible RGS4, calcium flux | Regulator of G-protein signaling 4 (Homo sapiens), P49798 | Fluo-4 calcium flux; hits give high values; triggered by carbachol at its EC20 | B-score at 10 µM | 0.45% of 310,000 active;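 active = B-score, a plate-corrected calcium signal, over three deviations above library mean, with baseline fluorescence within five deviations of library mean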;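 also: RGS4 expression induced by doxycycline in cells with stable M3 receptor; B-score is computed from the integrated fluorescence ratio over baseline after carbachol; higher B-score means a larger calcium signal and so more RGS4 inhibition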
Target sequence (P49798 whole entry, looked up): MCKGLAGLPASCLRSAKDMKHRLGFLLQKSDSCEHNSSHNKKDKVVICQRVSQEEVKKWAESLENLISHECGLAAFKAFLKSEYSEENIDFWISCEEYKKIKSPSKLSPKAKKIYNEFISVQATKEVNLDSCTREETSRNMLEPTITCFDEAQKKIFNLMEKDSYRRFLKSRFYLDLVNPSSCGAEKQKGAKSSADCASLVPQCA
MrgX1 antagonist: antagonists of human MrgX1 receptor, primary screen, HEK293 cells, Fluo-4 calcium flux | Mas-related G-protein coupled receptor member X1 (Homo sapiens), Q96LB2 | BAM8-22 antagonism; hits give low values | B-score at 10 µM | 1.3% of 310,000 active | AID 588676, 2011;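 active = calcium-response B-score plate-corrected more than 3 library SD below zero, starting fluorescence within 5 deviations, no agonist response on first addition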;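 also: peak minus trough fluorescence over baseline after final BAM8-22 challenge near maximal dose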
Target sequence (Q96LB2 whole entry, looked up): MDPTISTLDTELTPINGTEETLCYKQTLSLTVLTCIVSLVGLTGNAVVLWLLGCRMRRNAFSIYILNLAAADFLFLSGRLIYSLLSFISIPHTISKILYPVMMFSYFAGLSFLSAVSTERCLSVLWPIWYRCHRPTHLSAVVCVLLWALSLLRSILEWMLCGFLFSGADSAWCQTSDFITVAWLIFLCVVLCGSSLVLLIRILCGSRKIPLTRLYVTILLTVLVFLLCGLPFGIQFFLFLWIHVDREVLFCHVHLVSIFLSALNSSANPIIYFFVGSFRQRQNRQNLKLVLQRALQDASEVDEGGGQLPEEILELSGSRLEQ
RGS4 pot: RGS4 potentiators or activators, primary screen, cell-based, HEK293 M3R inducible RGS4, calcium flux | B-score at 10 µM | 0.92% of 310,000 active | carbachol calcium flux Fluo4; hits give low values;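 active = B-score of the integrated calcium signal more than 4 SD below the library mean, with starting fluorescence not abnormally high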;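 also: negative B-score means reduced calcium response which marks RGS4 activation or potentiation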
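Detection: kinetic calcium fluorescence imaging with Fluo4-AM dye, 2 µM / Material: HEK293 cells with stable M3R and inducible RGS4 / Schedule: recording 10 s baseline at 1 Hz, 100 s post-agonist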
MrgX1 allo act: positive allosteric modulators of MrgX1, primary screen, HEK293 cells, Fluo-4 calcium flux. Mas-related G-protein coupled receptor member X1 (Homo sapiens), Q96LB2. B-score at 10 µM. FDSS; hits give high values. 0.63% of 310,000 active;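 active = plate-corrected calcium response at least 3 library SD above typical, normal starting fluorescence, not activating the receptor alone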;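 also: compound read alongside a low EC10 to EC30 dose of BAM8-22 agonist; peak minus trough fluorescence over baseline measured at the second addition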
MrgX1 ag: agonists of human MrgX1 receptor, primary screen, HEK293 cells, Fluo-4 calcium flux; Mas-related G-protein coupled receptor member X1 (Homo sapiens), Q96LB2; Fluo-4 calcium fluorescence, agonist mode; hits give high values; B-score at 10 µM; 0.44% of 310,000 active; AID 588627, 2011;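 active = calcium response B-score plate-corrected fluorescence ratio at least 3 library SD, with starting fluorescence B-score inside 5 SD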
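Material: MrgX1-expressing HEK293 cells / Dosing: compound as first of three additions / Incubation: overnight seeding, then 1 h dark dye loading / Signal: Fluo-4 NW calcium fluorescence / Evaluation: B-scored fluorescence response ratio / Benchmarks: positive and negative control wells on each plate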
MrgX1 antag conf: MrgX1 receptor antagonists, duplicate retest, confirmation, HEK293 cells, Fluo-4 calcium flux | shares compounds with MrgX1 antagonist | BAM8-22 calcium flux; hits give low values | remaining BAM8-22 calcium response % of control (hits give low values), % at 10 µM | 19% of 2,300 active | AID 602420, 2012;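 active = remaining agonist calcium response no higher than 100% minus 3 SD of agonist-only control wells, with starting fluorescence near control levels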;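 also: agonist BAM8-22 given at a near maximal EC90 to ECmax level; peak minus minimum fluorescence divided by baseline after agonist addition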
HEK293 Ca flux: nonspecific calcium signal in parental HEK293, confirmation, counter-screen for MrgX1 antagonist project, parental HEK293 cells, Fluo-4 calcium flux; AID 624111, 2012; Fluo-4 calcium fluorescence, FDSS; 2% of 4,000 active; shares compounds with MrgX1 antagonist; fluorescence ratio F(max-min)/F0 at 10 µM;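 active = duplicate-averaged calcium fluorescence ratio at least three times the standard deviation of buffer wells, a nonspecific response in parental cells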
HEK293 Ca counter: calcium response in parental HEK293 cells, primary screen, counter-screen for MrgX1 allosteric activator project, cell-based, Fluo-4 calcium flux, duplicate; shares compounds with MrgX1 antagonist; Fluo-4 fluorescence ratio; hits give high values; fluorescence ratio F(max-min)/F0 at 10 µM; 0.4% of 4,000 active;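 active = calcium fluorescence ratio, averaged over duplicates, at least 3 SD of the buffer-well ratio, meaning a nonspecific response in receptor-free cells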;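 also: untransfected parental HEK293 lacking MrgX1 used as counterscreen for MrgX1 allosteric activators; fluorescence change taken during the second addition on a kinetic imager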
HEK293 Ca cntr2: calcium response in parental HEK293 cells, primary screen, counter-screen for MrgX1 agonist project, cell-based, Fluo-4 calcium flux, duplicate, agonist mode | shares compounds with MrgX1 antagonist | Fluo-4 calcium fluorescence (FDSS); hits give high values | fluorescence ratio F(max-min)/F0 at 10 µM | 8.7% of 4,000 active | AID 624115, 2012;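 active = calcium fluorescence ratio at least three times the spread of buffer wells, meaning a non-specific response in parental cells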
Of the large screens only hits and unclear results are named; the others gave an inactive call (follow-up assays come after a bar, where shown). Rows were chosen to be rich in hits. Some 3.5% of all compounds tested hit in one or more screens of this group.

CC(C)c1ccc(NC(=O)COc2ccc(F)cc2C(=O)c2cnn(-c3ccccc3)c2)cc1	MrgX1 antagonist -5.3 | MrgX1 antag conf inactive | HEK293 Ca flux inactive | HEK293 Ca counter inactive | HEK293 Ca cntr2 inactive
COC(=O)/C(=C\Nc1ccccc1N)c1ncc(C(F)(F)F)cc1Cl	MrgX1 antagonist -4.5 | MrgX1 antag conf inactive | HEK293 Ca flux inactive | HEK293 Ca counter inactive | HEK293 Ca cntr2 inactive
c1ccc(-c2ccccc2-c2nc(-c3ccncc3)no2)cc1	MrgX1 antagonist -4.7 | MrgX1 antag conf inactive | HEK293 Ca flux inactive | HEK293 Ca counter inactive | HEK293 Ca cntr2 inactive
O=C(NCCN1CCOCC1)c1ccc(/C=C2\Sc3ccccc3N(Cc3ccccc3F)C2=O)cc1	none
CC(C(=O)N=c1sc2ccccc2n1C)N1C(=O)C2CC=CCC2C1=O (configuration not stated)	MrgX1 antagonist -4.75 | MrgX1 antag conf inactive | HEK293 Ca flux inactive | HEK293 Ca counter inactive | HEK293 Ca cntr2 inactive
COc1ccc(CNC(=O)COC(=O)Cc2ccsc2)cc1	MrgX1 antagonist -4.5 | MrgX1 antag conf inactive | HEK293 Ca flux inactive | HEK293 Ca counter inactive | HEK293 Ca cntr2 inactive
COCCN1C(=O)C(=O)/C(=C(/O)c2ccc(C)cc2)C1c1ccccn1 (configuration not stated)	MrgX1 antagonist -7.67 | MrgX1 antag conf inactive | HEK293 Ca flux inactive | HEK293 Ca counter inactive | HEK293 Ca cntr2 inactive
CCn1cc(-c2cc(C(=O)O)c3ccccc3n2)cn1	none
CCOC(=O)c1ccc(-c2c(C(=O)OCC)oc3cc(O)c(CC)cc3c2=O)o1	MrgX1 antagonist -4.8 | MrgX1 antag conf 80% | HEK293 Ca flux inactive | HEK293 Ca counter inactive | HEK293 Ca cntr2 inactive
O=S(=O)(Nc1ncccn1)c1ccc(F)cc1	none
N#C/C(=C\c1ccc(N2CCOCC2)o1)C(=O)Nc1ccc(O)cc1	none
CC(=O)NC(CC(=O)NCCc1ccccc1)c1ccccc1 (configuration not stated)	MrgX1 antagonist -4.9 | MrgX1 antag conf inactive | HEK293 Ca flux inactive | HEK293 Ca counter inactive | HEK293 Ca cntr2 inactive
Cc1nc(-c2ccccc2)nc2sc(C(=O)c3ccc(F)cc3)c(N)c12	MrgX1 antagonist -4.6 | MrgX1 antag conf 78% | HEK293 Ca flux inactive | HEK293 Ca counter inactive | HEK293 Ca cntr2 inactive
COc1ccc(-c2csc3ncnc(NCCO)c23)cc1	none
O=C(NCCOC(=O)c1cccs1)c1cccnc1	MrgX1 antagonist -7.8 | MrgX1 antag conf inactive | HEK293 Ca flux inactive | HEK293 Ca counter inactive | HEK293 Ca cntr2 inactive
O=c1ccc(Oc2nc(N3CCCCC3)nc(N3CCCCC3)n2)n[nH]1	MrgX1 antagonist -5.5 | MrgX1 antag conf inactive | HEK293 Ca flux inactive | HEK293 Ca counter inactive | HEK293 Ca cntr2 inactive
CC(=O)Nc1nc(C(=O)O)cs1	MrgX1 antagonist -4.9 | MrgX1 antag conf 81% | HEK293 Ca flux inactive | HEK293 Ca counter inactive | HEK293 Ca cntr2 inactive
Nc1nnnn1/N=C/c1cc(Cl)ccc1O	none
Nc1ccc(-c2nc3ccccc3o2)cc1	none
CC(C)CCn1cnc2c([nH]c3cccc(Cl)c32)c1=O	MrgX1 antagonist -5.8 | MrgX1 antag conf inactive | HEK293 Ca flux inactive | HEK293 Ca counter inactive | HEK293 Ca cntr2 inactive
CCOc1ccccc1NC(=O)CCC(=O)Nc1ccc2nc(N3CCN(C)CC3)cc(C)c2c1	MrgX1 antagonist -5.1 | MrgX1 antag conf inactive | HEK293 Ca flux inactive | HEK293 Ca counter inactive | HEK293 Ca cntr2 inactive
COc1ccc(S(=O)(=O)N(C)CC(=O)N2CCCC2)cc1OC	none
COc1ccc(OC)c(Nc2c3ccccc3nc3ccccc23)c1	none
CSCC(C)N1CCC(N2CCC(C(=O)NCc3ccccn3)CC2)CC1 (configuration not stated)	none
Cc1oc2c(c1C(=O)Nc1ccc(C(=O)O)cc1)CCCC2	none
O=C(OCC(=O)N1CCCc2ccccc21)c1cc(S(=O)(=O)N2CCOCC2)ccc1Cl	MrgX1 antagonist -4.5 | MrgX1 antag conf inactive | HEK293 Ca flux inactive | HEK293 Ca counter inactive | HEK293 Ca cntr2 inactive
CC1CC(=O)c2cnc(NCc3ccco3)nc2C1 (configuration not stated)	MrgX1 antagonist -7.2 | MrgX1 antag conf inactive | HEK293 Ca flux inactive | HEK293 Ca counter inactive | HEK293 Ca cntr2 inactive
O=C(NCCCCNC(=O)c1cccnc1Cl)c1cccnc1Cl	MrgX1 antagonist -4.8 | MrgX1 antag conf inactive | HEK293 Ca flux inactive | HEK293 Ca counter inactive | HEK293 Ca cntr2 inactive
COC(=S)Nc1cccc(C(F)(F)F)c1	none
CCOC(=O)c1cc(-c2ccccc2)n(Cc2cc(CC)no2)n1	MrgX1 antagonist -5.5 | MrgX1 antag conf inactive | HEK293 Ca flux inactive | HEK293 Ca counter inactive | HEK293 Ca cntr2 inactive
COCCCNC(=O)C1CC(=O)N(C2CCCC2)C1 (configuration not stated)	MrgX1 antagonist -4.8 | MrgX1 antag conf inactive | HEK293 Ca flux inactive | HEK293 Ca counter inactive | HEK293 Ca cntr2 inactive
CC1(C)CC(=O)N(c2cccc(C(F)(F)F)c2)C(=O)C1	none
O=C(COc1ccc2ccccc2c1Br)Nc1ncn[nH]1	MrgX1 antagonist -4.5 | MrgX1 antag conf inactive | HEK293 Ca flux inactive | HEK293 Ca counter inactive | HEK293 Ca cntr2 inactive
CC(=O)Nc1ccc(S(=O)(=O)Nc2nc3ccccc3nc2Nc2ccc(N)cc2)cc1	MrgX1 antagonist -6.2 | MrgX1 antag conf 75% | HEK293 Ca flux inactive | HEK293 Ca counter inactive | HEK293 Ca cntr2 inactive
COCCCn1c(=O)c2sccc2n2c(CCCC(=O)N(C)Cc3ccco3)nnc12	none
Cc1n[nH]c(C)c1S(=O)(=O)N1CCN(c2ccccn2)CC1	none
Cc1c(NC(=O)Nc2cc(Cl)ccc2Cl)c(=O)n(-c2ccccc2)n1C	none
O=C(CCc1ccc(S(=O)(=O)N2CCOCC2)cc1)N/N=C/c1ccc(O)c(O)c1O	none
O=C(NN1C(=O)C2C3C=CC(C3)C2C1=O)c1ccncc1 (configuration not stated)	none
